According to ChEMBL document CHEMBL1938295, “Synthesis of substituted benzimidazolyl curcumin mimics and their anticancer activity” (Bioorg Med Chem Lett, 2012):

Experiments:
Assay type in all cases: functional, cell-based
HepG2 = test: Cytotoxicity against human HepG2 cells after 24 to 48 hrs by MTT assay
Summary of the method: (§1)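 Treatment began 24 h after seeding. Compounds were dissolved in DMSO and diluted in DMEM to final 1, 5, 10, 20 and 40 μM, then incubated 24 or 48 h. MTT (0.5 mg/ml) was added for 3 h at 37 °C, formazan dissolved in DMSO, and absorbance read at 595 nm. Each assay was run in triplicate. IC50 came from nonlinear regression of a sigmoid dose-response curve, accepted when R^2 >0.95.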

NCI-H460 = test: Cytotoxicity against human H460 cells after 24 to 48 hrs by MTT assay; summary of the method: as §1
SH-SY5Y = test: Cytotoxicity against human SH-SY5Y cells after 24 to 48 hrs by MTT assay; summary of the method: as §1
MCF7 = test: Cytotoxicity against human MCF7 cells after 24 to 48 hrs by MTT assay

| SMILES | IC50 (HepG2) [µM] | IC50 (NCI-H460) [µM] | IC50 (SH-SY5Y) [µM] | IC50 (MCF7) [µM] |
| --- | --- | --- | --- | --- |
| COc1cc(/C=C/C(=O)/C=C/c2nc3ccccc3n2C)ccc1O | 2.9 | 7 | 4.7 | 3.7 |
| COc1cc(/C=C/C(=O)/C=C/c2nc3cc(C)ccc3n2C)ccc1O | 4.2 | 7.7 | 4.7 | 4.5 |
| COc1cc(/C=C/C(=O)/C=C/c2nc3c(C)cccc3n2C)ccc1O | 1.9 | 3 | 1 | 3.5 |
| COc1cc(/C=C/C(=O)/C=C/c2nc3c(C)c(C)ccc3n2C)ccc1O | 8.5 | 31.9 | 19 | 14.1 |
| COc1ccc2c(c1)nc(/C=C/C(=O)/C=C/c1ccc(O)c(OC)c1)n2C | 3.8 | 12.7 | 4.8 | 3.9 |
| COc1cc(/C=C/C(=O)/C=C/c2nc3cc(Cl)ccc3n2C)ccc1O | 4 | 8.9 | 4.7 | 4.4 |
| COc1cc(/C=C/C(=O)/C=C/c2nc3cc([N+](=O)[O-])ccc3n2C)ccc1O | 3.7 | 6.7 | 4.6 | 3.7 |
| COc1cc(/C=C/C(=O)/C=C/c2nc3cc(O)ccc3n2C)ccc1O | 3.6 | 7.6 | 4.8 | 2.9 |
| COc1ccc(/C=C/C(=O)/C=C/c2nc3ccccc3n2C)cc1O | 2.9 | 6.9 | 4.8 | 3.6 |
| COc1ccc(/C=C/C(=O)/C=C/c2nc3cc(C)ccc3n2C)cc1O | 3.3 | 7.7 | 4.8 | 3.6 |
| COc1ccc(/C=C/C(=O)/C=C/c2nc3c(C)cccc3n2C)cc1O | 14.7 | 25.4 | 19.1 | 7.4 |
| COc1ccc(/C=C/C(=O)/C=C/c2nc3c(C)c(C)ccc3n2C)cc1O | 3.9 | 7.3 | 4.8 | 3.5 |
| COc1ccc2c(c1)nc(/C=C/C(=O)/C=C/c1ccc(OC)c(O)c1)n2C | 4.2 | 11.7 | 4.8 | 3.7 |
| COc1ccc(/C=C/C(=O)/C=C/c2nc3cc(Cl)ccc3n2C)cc1O | 4.1 | 7.3 | 4.8 | 3.5 |
| COc1ccc(/C=C/C(=O)/C=C/c2nc3cc([N+](=O)[O-])ccc3n2C)cc1O | 4.6 | 10.5 | 8.1 | 4.8 |
| COc1ccc(/C=C/C(=O)/C=C/c2nc3cc(O)ccc3n2C)cc1O | 3.7 | 7.2 | 4.6 | 1.9 |
| COc1cc(/C=C/C(=O)CC(=O)/C=C/c2ccc(O)c(OC)c2)ccc1O [CURCUMIN] | 87.5 | 51.3 | 105 | 49.8 |
| CC(=O)O[C@H]1C(=O)[C@@]2(C)[C@H]([C@H](OC(=O)c3ccccc3)[C@]3(O)C[C@H](OC(=O)[C@H](O)[C@@H](NC(=O)c4ccccc4)c4ccccc4)C(C)=C1C3(C)C)[C@]1(OC(C)=O)CO[C@@H]1C[C@@H]2O [PACLITAXEL] | 0.007 | 0.008 | 0.004 |  |
